# Hits are enriched below; roughly 3.7% of the tested compounds scored in any of these assays.
# KCNK9 block – KCNK9 potassium channel inhibitors, primary screen, HEK293 cells, thallium flux | Potassium channel subfamily K member 9 (Homo sapiens), Q9NPC2 | FluxOR thallium flux fluorescence; active compounds read low | B-score at 10 µM | 310,000 tested, 1.2% active | AID 488922, 2010;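 active = ratio B-score over 3 SD below the library mean, with starting fluorescence within 5 SD of its mean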;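 note: negative B-score means less thallium flux so channel inhibition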
# KCNK3 inh – human KCNK3 channel inhibitors, primary screen, CHO cells, FluxOR thallium flux, B-score; Potassium channel subfamily K member 3 (Homo sapiens), O14649; FluxOR fluorescence; active compounds read low; 340,000 tested, 0.84% active; AID 602410, 2012; B-score at 10 µM;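 active = B-score under library mean minus 4 SD, starting fluorescence ratio at most library mean plus 5 SD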;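 note: more negative B-score means stronger inhibition of thallium flux through KCNK3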
# Target sequence (O14649 whole entry, looked up): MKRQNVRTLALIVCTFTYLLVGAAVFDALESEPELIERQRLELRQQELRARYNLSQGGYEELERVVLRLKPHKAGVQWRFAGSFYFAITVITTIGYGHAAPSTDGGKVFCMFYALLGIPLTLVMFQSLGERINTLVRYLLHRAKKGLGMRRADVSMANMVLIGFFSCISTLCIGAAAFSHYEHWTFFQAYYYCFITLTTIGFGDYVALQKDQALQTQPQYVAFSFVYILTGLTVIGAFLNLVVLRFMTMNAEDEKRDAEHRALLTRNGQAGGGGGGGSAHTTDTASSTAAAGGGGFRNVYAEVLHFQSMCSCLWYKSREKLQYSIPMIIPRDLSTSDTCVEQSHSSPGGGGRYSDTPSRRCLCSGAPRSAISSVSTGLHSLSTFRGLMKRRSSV
# hERG rescue – hERG rescue from dofetilide block, primary screen, cell-based, CHO-hERG, FluxOR thallium flux, dofetilide IC70; Voltage-gated inwardly rectifying potassium channel KCNH2 (Homo sapiens), Q12809; dofetilide IC70 present; activation (rescue from dofetilide block), less the hit threshold, % at 10 µM; 310,000 tested, 0.51% active; AID 1511, 2009;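 active = activation above the mean of controls blocked by dofetilide plus 5 SD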;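 note: thallium influx through hERG after potassium depolarization seen as dye fluorescence rise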
# KCNQ1 act – potentiators or activators of KCNQ1 channel, primary screen, cell-based, thallium flux, high-throughput | Potassium voltage-gated channel subfamily KQT member 1 (Homo sapiens), P51787 | CHO-K1 KCNQ1, thallium flux FluxOR fluorescence; active compounds read high | B-score at 10 µM | 310,000 tested, 0.35% active | AID 2648, 2010;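 active = fluorescence ratio B-score, a plate-corrected score, at least three library SD, with initial intensity B-score within 5 SD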
#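 Assay system: CHO-K1 cells stably expressing KCNQ1; Medium: assay buffer with matched DMSO; Also added: K+/Tl+ depolarizing stimulus; Dosing: single dose; Timing: dye 90 min, compound 20 min, room temperature; Measured by: kinetic FluxOR thallium fluorescence, 10-s 1-Hz baseline, 110-s post-stimulus read; Read-out: peak-minus-minimum fluorescence over initial fluorescence, negative-control normalized, B-scored.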
# KCNQ1 block – inhibitors of human KCNQ1 channel, primary screen, cell-based, thallium flux, high-throughput; Potassium voltage-gated channel subfamily KQT member 1 (Homo sapiens), P51787; CHO-K1 KCNQ1, FluxOR thallium flux fluorescence; active compounds read high; B-score at 10 µM; 310,000 tested, 1.3% active;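 active = compounds whose thallium flux B-score, printed positive for inhibition, exceeds three library SD while starting fluorescence stays within three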;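 note: channel opened by potassium depolarization with thallium stimulus after 20 min compound exposure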
# Kir21 block – inhibitors of mouse Kir2.1 inward-rectifier potassium channel; Inward rectifier potassium channel 2 (Mus musculus), P35561; B-score at 10 µM; 310,000 tested, 0.85% active; AID 1672, 2009; HEK293-Kir2.1, FluxOR thallium flux fluorescence; active compounds read low;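 active = fluorescence ratio B-score at or below minus 3 SD of library scores, with starting-brightness B-score within 2 SD, cut at about -4.2 in these data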;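 note: channel flux triggered by added potassium and thallium sulfate stimulus; B-score of peak minus minimum fluorescence over baseline after thallium stimulus; more negative B-score means stronger Kir2.1 block with less thallium influx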
# Target sequence (P35561 whole entry, looked up): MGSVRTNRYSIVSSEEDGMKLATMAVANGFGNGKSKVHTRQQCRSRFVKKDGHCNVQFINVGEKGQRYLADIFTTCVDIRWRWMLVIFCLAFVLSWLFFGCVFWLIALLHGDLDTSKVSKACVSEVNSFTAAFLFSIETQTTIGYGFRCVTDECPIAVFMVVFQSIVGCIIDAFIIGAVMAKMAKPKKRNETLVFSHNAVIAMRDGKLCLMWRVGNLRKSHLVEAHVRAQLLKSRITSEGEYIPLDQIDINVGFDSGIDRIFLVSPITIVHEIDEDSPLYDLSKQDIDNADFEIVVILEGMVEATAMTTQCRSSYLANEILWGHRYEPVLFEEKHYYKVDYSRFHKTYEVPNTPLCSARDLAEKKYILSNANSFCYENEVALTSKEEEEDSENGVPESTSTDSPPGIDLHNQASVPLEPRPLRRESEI
# KCNQ1 block val – KCNQ1 potassium channel inhibitors, confirmation, cell-based, Tl flux, duplicate. shares compounds with KCNQ1 block. KCNQ1 cell line, FluxOR thallium flux fluorescence. inhibition, % at 10 µM. 1,600 tested, 93% active. AID 588353, 2011;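 active = primary screen active, with duplicate mean exceeding buffer control mean plus 3 SD of buffer wells, cut at about 28% in these data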;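 note: 0% = buffer control ratio and 100% = XE991 inhibitor control ratio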
# CHO Tl flux – thallium flux effects in parental CHO cells, counter-screen for KCNQ1 inhibitor project, cell-based, Tl flux; 1,600 tested, 21% active; AID 588366, 2011; parental CHO-K1, FluxOR thallium flux fluorescence ratio; active compounds read low; zero means no signal rise above baseline; fluorescence ratio (Tl flux) at 10 µM; shares compounds with KCNQ1 block;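 active = mean of duplicate thallium-flux fluorescence ratios in parental host cells more than 5 SD below the buffer control mean, cut at about 0.38 in these data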;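 note: ratio is peak minus minimum fluorescence divided by baseline fluorescence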
# KCNQ1 APC inh – KCNQ1 channel inhibitors, confirmation, orthogonal assay, cell-based, automated electrophysiology; shares compounds with KCNQ1 block; KCNQ1-CHO cells, automated patch clamp current; calls only at 10 µM; 490 tested, 20% active;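 active = KCNQ1 current drop exceeding 3 SD of negative control wells, seen in both duplicate runs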;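 note: steady state current during a 2 s step from -80 to +40 mV; negative values mean current inhibition and positive values mean potentiation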
# KCNQ2 inh – KCNQ2 channel inhibition, selectivity assay for KCNQ1 inhibitor project, cell-based; shares compounds with KCNQ1 block; KCNQ2 cells, FluxOR thallium flux fluorescence; inhibition, % at 10 µM; 1,600 tested, 71% active; AID 651746, 2012;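 active = mean percent inhibition of the KCNQ2 thallium signal more than 5 SD above the buffer-only control wells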;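 note: KCNQ2 expressed in CHO cells; 0% = buffer control wells and 100% = XE-991 inhibitor control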
# KCNQ1-KCNE1 inh – KCNQ1/KCNE1 channel inhibition, selectivity assay for KCNQ1 inhibitor project, CHO-K1 cells, thallium flux, FluxOR. inhibition, % at 10 µM. AID 652147, 2013. shares compounds with KCNQ1 block. 1,600 tested, 77% active. FluxOR thallium flux fluorescence;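 active = mean percent inhibition of duplicate wells above the buffer-only control mean plus 3 SD of those controls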;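 note: 0% = buffer only wells and 100% = XE-991 inhibitor control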
# KCNK9 block conf – KCNK9 potassium channel inhibitors, confirmation, HEK293 cells, thallium flux, duplicate; 4,900 tested, 43% active; shares compounds with KCNK9 block; inhibition, % at 10 µM; FluxOR thallium flux fluorescence;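 active = thallium signal inhibited by more than 5 SD of the compound-free buffer control wells, on both duplicate plates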;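 note: 0% = assay buffer control wells without compound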
# Kir2-1 spec – mouse Kir2.1 channel inhibition, confirmation, selectivity assay for KCNK9 modulator project, cell-based, HEK293, thallium flux | inhibition, % at 10 µM | Kir2.1 cells, FluxOR thallium flux fluorescence | 4,900 tested, 4% active | shares compounds with KCNK9 block;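 active = thallium signal drop more than 5 SD beyond the mean of the no-compound control wells, seen in both duplicate plates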;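 note: signal is fluorescence rise after thallium addition divided by baseline fluorescence; plate controls were assay buffer only for no effect and full block by chlorpromazine control for full effect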
# KCNK9 uninduced – thallium flux in non-induced HEK293 cells, confirmation, counter-screen for KCNK9 inhibitor project, cell-based, second counter screen, non-induced KCNK9-HEK293; shares compounds with KCNK9 block; FluxOR thallium flux; inhibition, % at 10 µM; 4,900 tested, 40% active; AID 492997, 2010;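 active = thallium signal drop beyond 5 SD of the untreated control mean, on both duplicate plates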;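 note: plate controls were buffer only IC0 wells for no effect and SID17386958 at its maximal inhibitory level for full effect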
# KCNK3 inh conf – retest of human KCNK3 channel inhibitors, confirmation, CHO cells, FluxOR thallium flux, triplicate; ratio percent of control, % at 10 µM; 2,400 tested, 99% active; shares compounds with KCNK3 inh; FluxOR fluorescence; 0% buffer, 100% carvedilol maximal block;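 active = ratio percent of control, averaged over triplicates, above buffer control mean plus 5 SD, cut at about 64% in these data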;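 note: ratio is the fluorescence rise from min to max over baseline after thallium stimulus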
# KCNK3 uninduced – thallium flux inhibition in non-induced cells, primary screen, counter-screen for KCNK3 inhibitor project, cell-based, non-induced KCNK3 line, FluxOR thallium, triplicate; 2,400 tested, 40% active; thallium flux ratio (lower = more inhibition) at 10 µM; shares compounds with KCNK3 inh; AID 651747, 2012; non-induced KCNK3 parental cells; active compounds read low;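 active = thallium flux ratio, averaged over three wells, more than 5 SD below the buffer control mean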;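 note: host cells are CHO cells without KCNK3 induction; ratio is peak minus trough fluorescence over baseline then normalized to buffer controls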
# Active calls of the source: *; i = inactive; . = not tested or not shown; + = active, no number.
SMILES,KCNK9 block,KCNK3 inh,hERG rescue,KCNQ1 act,KCNQ1 block,Kir21 block,KCNK9 block conf,Kir2-1 spec,KCNK9 uninduced,others
O=C(CCN1C(=O)/C(=C/c2ccccc2Cl)SC1=S)NCCc1ccc(O)cc1,i,i,-9,i,i,0.09,.,.,.,
O=C(Cc1ccc(Br)cc1)OCC(=O)N1CCc2ccccc2C1,i,i,-2,i,i,0.02,i,i,i,
COc1cccc(C2CC(=O)N3CN(c4cccc(Cl)c4C)CSC3=C2C#N)c1OC (stereo not drawn),i,i,-12,i,i,-0.07,i,i,i,
CN(C)c1ccccc1C(=O)N1CCCC(C(=O)c2ccc3ccccc3c2)C1 (stereo not drawn),i,i,-24,i,i,0.59,i,i,i,
Cc1cc(OCC(=O)NC2CCN(Cc3ccccc3)CC2)c2c(C)cc(=O)oc2c1,i,i,-7,i,i,0.09,.,.,.,
O=S(=O)(c1ccc(Oc2ccc(Br)cc2)cc1)N1CCOCC1,i,i,-13,i,i,0.43,i,i,i,
COc1ccc(C2CC(=O)N3CN(c4ccc(C)c(Cl)c4)CSC3=C2C#N)cc1 (stereo not drawn),i,i,-9,i,i,0.13,i,i,i,
COC(=O)C1C(c2ccccc2)C(C(=O)OCc2ccco2)C1c1ccccc1 (stereo not drawn),-8.3*,-11*,-25,i,6*,0.02,44%*,i,24%*,KCNQ1 block val=95*;CHO Tl flux=0.36*;KCNQ2 inh=111%*;KCNQ1-KCNE1 inh=164%*;KCNK3 inh conf=116*;KCNK3 uninduced=0.15*
COc1cccc(C(=O)NC(C)c2ccc(-c3ccccc3)cc2)c1OC (stereo not drawn),i,i,-8,i,i,0.21,i,i,i,
O=C(Nc1nnc(C2CC2)s1)c1cncc(Br)c1,.,i,.,.,.,.,.,.,.,
CNc1ccccc1C(C)(C)c1cc(-c2cccc(Br)c2)no1,i,-11*,-22,i,6*,0.61,.,.,.,KCNQ1 block val=122*;CHO Tl flux=0.46;KCNQ1 APC inh=i;KCNQ2 inh=106%*;KCNQ1-KCNE1 inh=117%*;KCNK3 inh conf=121*;KCNK3 uninduced=0.15*
COc1ccc(CCN(Cc2nc3ccccc3c(=O)[nH]2)C(=O)c2ccco2)cc1,i,i,-7,i,i,-0.06,.,.,.,
Cc1ccc(C(=O)CCC(=O)Nc2ccc(C)cn2)cc1,.,i,.,.,.,.,.,.,.,
O=C(O)CN1C(=O)/C(=C\c2cn(-c3ccccc3)nc2-c2ccccc2)SC1=S,i,i,-13,i,i,-0.8,i,i,i,
Cc1ccc(N2C(=O)CC(Cc3ccc(Cl)cc3)C2=O)cc1 (stereo not drawn),i,i,-4,i,i,-0.21,.,.,.,
CCCCOC(=O)c1ccc(NC(=O)C(=O)NCc2ccccn2)cc1,i,i,-6,i,i,1.7,.,.,.,
Oc1ccccc1N1CCN(c2ncnc3scc(-c4ccc(F)cc4)c23)CC1,i,-9.6*,-10,i,9*,1.3,.,.,.,KCNQ1 block val=121*;CHO Tl flux=0.37*;KCNQ2 inh=63%*;KCNQ1-KCNE1 inh=151%*;KCNK3 inh conf=115*;KCNK3 uninduced=0.12*
Cc1cccc(-c2cc(C(=O)Nc3cccnc3)c3ccccc3n2)c1,i,-8.9*,-21,i,9*,-1.9,.,.,.,KCNQ1 block val=124*;CHO Tl flux=0.37*;KCNQ2 inh=136%*;KCNQ1-KCNE1 inh=159%*;KCNK3 inh conf=125*;KCNK3 uninduced=0.1*
O=C(Nc1ccc(Br)cc1)C1CCN(C(=O)c2ccc(F)cc2)CC1,i,i,-5,i,i,-0.85,i,i,i,
COc1cc(C(=O)Nc2ccc(NC(C)=O)cc2)ccc1OCc1ccccc1,i,i,-3,i,i,0.12,.,.,.,
Cc1cccc(OCC(=O)Nc2ccccc2N2CCCCC2)c1C,-8.4*,i,-12,i,9*,1.5,54%*,34%*,42%*,KCNQ1 block val=102*;CHO Tl flux=0.44;KCNQ1 APC inh=i;KCNQ2 inh=88%*;KCNQ1-KCNE1 inh=150%*;KCNK3 inh conf=110*;KCNK3 uninduced=i

# Source: PubChem BioAssay (Johns Hopkins Ion Channel Center)
